This note sets out measurements from paper PMC8317200 (Journal of medicinal chemistry, 2020).

Residues, ends and D or L forms follow the SMILES beside them. *: point of attachment. Adamantane1carbonyl = O=C(C12CC3CC(CC(C3)C1)C2)*; NH(1-Adamantyl) = C1C2CC3CC1CC(N*)(C2)C3; Cbz = O=C(OCc1ccccc1)*; OtBu = CC(C)(C)O*; OAll = C=CCO*; OPr = CCCO*

The chains are these.
B1: fibroblast growth factor 14 (FGF14), aa 64–252 (domain or fragment, human, UniProt Q92915-2 64-252, looked up)
chain: KNKNPTDPQLKGIVTRLYCRQGYYLQMHPDGALDGTKDDSTNSTLFNLIPVGLRVVAIQGVKTGLYIAMNGEGYLYPSELFTPECKFKESVFENYYVIYSSMLYRQQESGRAWFLGLNKEGQAMKGNRVKKTKPAAHFLPKPLEVAMYREPSLHDVGETVPKPGVTPSKSTSASAIMNGGKPVNKSKTT
B3: Nav1.6 C-terminal tail, aa 1767–1912 (domain or fragment, human, UniProt Q9UQD0-1 1767-1912, looked up)
chain: ENFSVATEESADPLSEDDFETFYEIWEKFDPDATQFIEYCKLADFADALEHPLRVPKPNTIELIAMDLPMVSGDRIHCLDILFAFTKRVLGDSGELDILRQQMEERFVASNPSKVSYEPITTTLRRKQEEVSAVVLQRAYRGHLAR

Test [1] has as its target Nav1.1 channels (Homo sapiens, UniProt P35498). The test is described as follows: Whole-cell patch-clamp electrophysiology in HEK-Nav1.1 cells. The format is cell-based. For orientation: In patch-clamp work, channel activity is measured electrically.
Test [2] concerns the target Nav1.2 channels (Homo sapiens, UniProt Q99250). In words: Whole-cell patch-clamp electrophysiology in HEK-Nav1.2 cells. The format is cell-based.
Test [3] deals with Nav1.6 C-terminal tail (Homo sapiens, UniProt Q9UQD0). In words: Surface plasmon resonance. It counts as binding. The note with it: for koff: read-out: koff Nav1.6 C-terminal tail; for kon: read-out: kon Nav1.6 C-terminal tail. In general terms: In SPR one partner is held on a chip, and binding of the other changes the refractive index at the surface.
Test [4] addresses T1, FGF14 (Homo sapiens, UniProt Q92915).
T1 sequence (Q92915 64-252 isoform Q92915-2): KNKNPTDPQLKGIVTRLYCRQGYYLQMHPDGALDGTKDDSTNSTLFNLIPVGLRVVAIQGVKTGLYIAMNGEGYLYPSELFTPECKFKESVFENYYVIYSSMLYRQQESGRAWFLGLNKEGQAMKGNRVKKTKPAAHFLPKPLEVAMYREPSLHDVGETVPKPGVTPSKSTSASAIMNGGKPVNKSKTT
In words: Surface plasmon resonance. It counts as binding. Conditions: for koff: read-out: koff FGF14; for kon: read-out: kon FGF14.

Test [5] concerns the target T2, FGF14:Nav1.6 complex (Homo sapiens, UniProt Q92915).
T2 sequence (Q92915 1-252 isoform Q92915-2): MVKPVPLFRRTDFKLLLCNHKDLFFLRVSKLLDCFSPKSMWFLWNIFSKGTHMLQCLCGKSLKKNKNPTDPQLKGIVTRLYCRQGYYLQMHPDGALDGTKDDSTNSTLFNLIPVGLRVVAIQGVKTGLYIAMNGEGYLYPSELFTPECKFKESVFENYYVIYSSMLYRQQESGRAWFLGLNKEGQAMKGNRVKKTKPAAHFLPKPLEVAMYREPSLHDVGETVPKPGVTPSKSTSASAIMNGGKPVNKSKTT
In words: Split-luciferase complementation assay. The format is cell-based. Conditions: for activity at 50 µM: HEK293, 1 h, read-out: RLVs (%); for Inhibitory activity against FGF14:Nav1.6 complex assembly (in words): 50 μM screening.

Test [6] concerns the target human Nav1.6 (HEK-Nav1.6) channels (Homo sapiens, UniProt Q9UQD0). It counts as cell-based. Conditions: 30 μM; absence of FGF14. Summed up:
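HEK293 cells stably expressing human Nav1.6 were kept under 500 μg/mL G418 with no FGF14 transfection. They were washed and re-plated at very low density onto glass coverslips, and the test compound was applied at 30 μM. Whole-cell patch clamp used extracellular solution (mM): 140 NaCl, 3 KCl, 1 MgCl2, 1 CaCl2, 10 HEPES, 10 glucose.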

Test [7] deals with B3. The test is described as follows: SPR.
Test [8] deals with FGF14:Nav1.6 (Homo sapiens, UniProt Q92915+Q9UQD0). The test is described as follows: SPR of FGF14 binding to Nav1.6 C-terminal tail, alone or in complex with 21a. The note with it: FGF14 alone. In short, it runs like this: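 Recombinant human Nav1.6 C-terminal tail (aa 1763–1976, His-tagged, E. coli-expressed, purified by column chromatography) amine-coupled to a CM5 chip (934 RU). FGF14 at 15.6–1500 nM, complexed with 2.1% DMSO alone, was flowed over the chip at 25 °C and 50 μL/min. Injection 120 s, dissociation 150 s, then regeneration (600 mM NaCl, 5% DMSO). kon and koff came from a Langmuir 1:1 fit.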

For test [9], the target named is B1. The test is described as follows: SPR.

Sequence of Nav1.2 channels (Q99250 whole entry): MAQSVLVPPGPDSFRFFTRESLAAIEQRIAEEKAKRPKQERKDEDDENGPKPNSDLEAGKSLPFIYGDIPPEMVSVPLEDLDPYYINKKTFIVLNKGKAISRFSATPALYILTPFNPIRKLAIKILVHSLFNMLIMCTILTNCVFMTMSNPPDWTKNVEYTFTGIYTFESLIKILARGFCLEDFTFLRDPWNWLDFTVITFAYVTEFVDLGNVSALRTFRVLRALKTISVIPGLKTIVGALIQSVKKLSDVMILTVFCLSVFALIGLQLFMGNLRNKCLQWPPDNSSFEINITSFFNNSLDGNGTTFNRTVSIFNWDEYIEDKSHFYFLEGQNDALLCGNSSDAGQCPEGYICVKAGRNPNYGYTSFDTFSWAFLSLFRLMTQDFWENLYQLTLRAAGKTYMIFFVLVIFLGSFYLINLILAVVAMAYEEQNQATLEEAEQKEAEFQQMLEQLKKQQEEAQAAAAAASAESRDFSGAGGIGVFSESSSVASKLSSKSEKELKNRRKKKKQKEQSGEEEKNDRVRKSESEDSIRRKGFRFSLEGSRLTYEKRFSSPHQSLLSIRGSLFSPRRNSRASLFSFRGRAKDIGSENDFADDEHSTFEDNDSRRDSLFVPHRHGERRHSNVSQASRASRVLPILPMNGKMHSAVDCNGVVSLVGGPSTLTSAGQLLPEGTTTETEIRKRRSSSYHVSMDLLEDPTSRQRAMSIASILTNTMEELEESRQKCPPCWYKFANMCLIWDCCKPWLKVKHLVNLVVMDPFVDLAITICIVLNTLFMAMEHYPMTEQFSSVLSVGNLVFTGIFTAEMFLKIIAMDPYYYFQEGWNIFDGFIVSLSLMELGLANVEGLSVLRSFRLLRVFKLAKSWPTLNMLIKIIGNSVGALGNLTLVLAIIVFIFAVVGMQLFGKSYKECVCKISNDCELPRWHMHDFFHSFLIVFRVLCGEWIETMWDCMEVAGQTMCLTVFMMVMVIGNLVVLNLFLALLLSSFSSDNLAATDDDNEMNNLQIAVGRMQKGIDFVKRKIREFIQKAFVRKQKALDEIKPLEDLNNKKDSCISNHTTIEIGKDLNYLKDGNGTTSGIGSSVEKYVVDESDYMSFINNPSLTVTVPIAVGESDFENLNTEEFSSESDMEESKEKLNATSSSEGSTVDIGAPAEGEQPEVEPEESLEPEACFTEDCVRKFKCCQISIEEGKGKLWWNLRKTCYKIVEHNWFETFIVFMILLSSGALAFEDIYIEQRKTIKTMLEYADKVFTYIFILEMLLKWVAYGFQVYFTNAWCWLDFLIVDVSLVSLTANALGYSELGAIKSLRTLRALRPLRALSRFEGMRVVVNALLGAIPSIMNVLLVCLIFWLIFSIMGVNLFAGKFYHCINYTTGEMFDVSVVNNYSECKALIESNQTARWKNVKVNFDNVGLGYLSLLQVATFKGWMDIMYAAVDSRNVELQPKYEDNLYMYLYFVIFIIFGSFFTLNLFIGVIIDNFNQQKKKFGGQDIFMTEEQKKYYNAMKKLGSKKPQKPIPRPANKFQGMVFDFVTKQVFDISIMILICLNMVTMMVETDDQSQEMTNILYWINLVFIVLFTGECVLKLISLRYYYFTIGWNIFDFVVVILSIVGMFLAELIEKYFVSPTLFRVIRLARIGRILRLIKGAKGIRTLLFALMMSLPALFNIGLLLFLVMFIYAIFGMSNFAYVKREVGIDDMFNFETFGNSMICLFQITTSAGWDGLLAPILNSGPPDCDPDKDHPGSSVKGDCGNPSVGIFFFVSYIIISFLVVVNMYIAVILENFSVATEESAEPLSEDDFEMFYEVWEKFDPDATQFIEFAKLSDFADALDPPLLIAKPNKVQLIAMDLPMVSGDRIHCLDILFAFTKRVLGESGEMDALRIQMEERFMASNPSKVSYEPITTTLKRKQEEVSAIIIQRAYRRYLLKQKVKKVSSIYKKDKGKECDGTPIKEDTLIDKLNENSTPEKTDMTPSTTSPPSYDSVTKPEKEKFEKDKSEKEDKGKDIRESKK
Sequence of human Nav1.6 (HEK-Nav1.6) channels (Q9UQD0 whole entry): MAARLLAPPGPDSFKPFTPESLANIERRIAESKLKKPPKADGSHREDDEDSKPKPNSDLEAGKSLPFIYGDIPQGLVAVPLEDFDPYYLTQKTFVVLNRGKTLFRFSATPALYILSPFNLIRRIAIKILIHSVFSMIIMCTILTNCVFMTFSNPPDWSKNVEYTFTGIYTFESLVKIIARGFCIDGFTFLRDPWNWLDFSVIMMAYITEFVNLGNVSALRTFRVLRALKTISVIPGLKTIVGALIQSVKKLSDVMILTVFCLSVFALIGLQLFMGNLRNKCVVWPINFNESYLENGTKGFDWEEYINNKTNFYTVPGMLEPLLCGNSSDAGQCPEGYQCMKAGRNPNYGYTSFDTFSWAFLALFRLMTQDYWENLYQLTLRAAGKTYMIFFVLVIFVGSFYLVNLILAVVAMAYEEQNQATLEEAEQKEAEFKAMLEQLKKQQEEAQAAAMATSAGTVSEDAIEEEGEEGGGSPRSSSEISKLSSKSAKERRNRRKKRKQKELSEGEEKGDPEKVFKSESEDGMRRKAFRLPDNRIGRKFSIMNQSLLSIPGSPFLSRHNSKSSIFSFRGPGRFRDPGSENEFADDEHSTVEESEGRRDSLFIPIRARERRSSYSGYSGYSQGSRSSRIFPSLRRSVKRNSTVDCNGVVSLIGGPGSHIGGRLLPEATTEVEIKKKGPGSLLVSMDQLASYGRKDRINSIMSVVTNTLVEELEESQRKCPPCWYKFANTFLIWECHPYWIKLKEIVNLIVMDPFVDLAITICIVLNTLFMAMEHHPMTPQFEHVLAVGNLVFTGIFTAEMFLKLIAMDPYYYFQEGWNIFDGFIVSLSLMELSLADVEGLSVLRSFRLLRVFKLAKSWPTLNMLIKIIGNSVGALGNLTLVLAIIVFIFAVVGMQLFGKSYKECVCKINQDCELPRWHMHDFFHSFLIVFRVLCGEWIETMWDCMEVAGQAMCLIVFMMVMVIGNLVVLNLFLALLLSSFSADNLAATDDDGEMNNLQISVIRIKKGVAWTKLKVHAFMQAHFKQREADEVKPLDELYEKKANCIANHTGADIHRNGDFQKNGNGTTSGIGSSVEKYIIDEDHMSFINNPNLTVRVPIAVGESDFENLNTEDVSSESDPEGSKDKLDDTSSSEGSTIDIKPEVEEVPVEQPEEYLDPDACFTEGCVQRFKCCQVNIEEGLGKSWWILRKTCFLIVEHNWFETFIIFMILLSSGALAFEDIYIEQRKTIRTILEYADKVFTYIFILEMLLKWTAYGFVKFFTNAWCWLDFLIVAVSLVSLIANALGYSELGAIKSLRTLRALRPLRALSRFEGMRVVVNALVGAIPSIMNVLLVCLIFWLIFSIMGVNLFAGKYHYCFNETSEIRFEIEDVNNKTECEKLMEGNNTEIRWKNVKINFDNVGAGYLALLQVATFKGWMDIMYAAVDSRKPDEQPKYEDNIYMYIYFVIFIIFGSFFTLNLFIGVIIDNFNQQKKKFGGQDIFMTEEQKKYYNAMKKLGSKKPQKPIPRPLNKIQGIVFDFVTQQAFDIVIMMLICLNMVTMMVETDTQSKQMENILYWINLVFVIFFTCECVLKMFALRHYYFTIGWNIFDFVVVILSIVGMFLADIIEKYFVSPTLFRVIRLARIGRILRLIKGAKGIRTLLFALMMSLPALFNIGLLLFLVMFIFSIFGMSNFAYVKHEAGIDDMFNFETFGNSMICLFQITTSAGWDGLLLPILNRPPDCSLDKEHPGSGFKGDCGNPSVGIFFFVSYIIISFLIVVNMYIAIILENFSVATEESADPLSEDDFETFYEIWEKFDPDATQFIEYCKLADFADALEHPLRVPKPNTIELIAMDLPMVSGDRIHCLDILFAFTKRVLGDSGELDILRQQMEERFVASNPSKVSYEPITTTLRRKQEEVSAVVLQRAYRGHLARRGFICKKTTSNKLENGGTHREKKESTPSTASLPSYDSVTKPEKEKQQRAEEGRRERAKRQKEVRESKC

By koff is commonly meant the first-order rate constant of dissociation. In general, kon refers to the rate constant with which the complex forms. For `COC(=O)[C@@H](NC(=O)[C@H](CCC(=O)OC(C)(C)C)NC(=O)[C@H](CC(C)C)NC(=O)[C@@H]1CCCN1C(=O)C12CC3CC(CC(C3)C1)C2)C(C)C` [Compound 21a, tert-Butyl (S)-4-((S)-2-((S)-1-((3S,5S,7S)-adamantane-1-carbonyl)pyrrolidine-2-carboxamido)-4-methylpentanamido)-5-(((S)-1-methoxy-3-methyl-1-oxobutan-2-yl)amino)-5-oxopentanoate] (Adamantane1carbonyl-PLE(OtBu)V-OMe), the “Changes in the kinetic properties of Nav1.1 channels” value in [1] is listed as “no changes”. Further, the “Changes in the kinetic properties of Nav1.2 channels” value in test [2] was “no changes”. Besides, in test [3], the “Binding to Nav1.6 C-terminal tail by SPR (in words)” value (“Binding … (in words)” below) is on record as “appreciable binding”, the koff was 0.00357 s⁻¹ and the kon was 62300 M⁻¹ s⁻¹. Besides, in [4], the koff was found to be 0.00933 s⁻¹ and the kon came out at 4660 M⁻¹ s⁻¹.
As to `CCOC(=O)[C@@H](NC(=O)[C@H](CCC(=O)OC(C)(C)C)NC(=O)[C@H](CC(C)C)NC(=O)[C@@H]1CCCN1C(=O)C12CC3CC(CC(C3)C1)C2)C(C)C` [Compound 23f, tert-Butyl (4S)-4-((2S)-2-((2S)-1-((1R,3R)-adamantane-1-carbonyl)pyrrolidine-2-carboxamido)-4-methylpentanamido)-5-(((S)-1-ethoxy-3-methyl-1-oxobutan-2-yl)amino)-5-oxopentanoate] (Adamantane1carbonyl-PLE(OtBu)V-OEt), in test [3], the “Binding … (in words)” value is on record as “appreciable binding”, the koff stood at 0.0122 s⁻¹ and the kon was determined as 2640 M⁻¹ s⁻¹. Further, in [4], the koff was 0.0205 s⁻¹ and the kon came to 217 M⁻¹ s⁻¹.
With `COC(=O)[C@@H](NC(=O)[C@H](CC(C)C)NC(=O)[C@@H]1CCCN1C(=O)OCc1ccccc1)C(C)C` [Compound 32, Benzyl (S)-2-(((S)-1-(((S)-1-methoxy-3-methyl-1-oxobutan-2-yl)amino)-4-methyl-1-oxopentan-2-yl)carbamoyl)pyrrolidine-1-carboxylate] (Cbz-Pro-Leu-Val-OMe), in test [5], the activity at 50 µM is over 100%.
As to `CCCOC(=O)[C@@H](NC(=O)[C@H](CCC(=O)OC(C)(C)C)NC(=O)[C@H](CC(C)C)NC(=O)[C@@H]1CCCN1C(=O)C12CC3CC(CC(C3)C1)C2)C(C)C` [Compound 23g, tert-Butyl (4S)-4-((2S)-2-((2S)-1-((1R,3R)-adamantane-1-carbonyl)pyrrolidine-2-carboxamido)-4-methylpentanamido)-5-(((S)-3-methyl-1-oxo-1-propoxybutan-2-yl)amino)-5-oxopentanoate] (Adamantane1carbonyl-PLE(OtBu)V-OPr), in test [3], the “Binding … (in words)” value is “appreciable binding”, the koff amounted to 0.0492 s⁻¹ and the kon turned out to be 340 M⁻¹ s⁻¹. Moreover, in test [4], the koff is 0.0204 s⁻¹ and the kon came to 289 M⁻¹ s⁻¹.
In the case of `COC(=O)[C@@H](NC(=O)[C@H](CCC(=O)OC(C)(C)C)NC(=O)[C@H](CC(C)C)NC(=O)[C@@H]1CCCN1C(C)=O)C(C)C` [Compound 21c, tert-Butyl (S)-4-((S)-2-((S)-1-acetylpyrrolidine-2-carboxamido)-4-methylpentanamido)-5-(((S)-1-methoxy-3-methyl-1-oxobutan-2-yl)amino)-5-oxopentanoate] (Ac-PLE(OtBu)V-OMe), the “Inhibitory activity against FGF14:Nav1.6 complex assembly (in words)” value in test [5] is “markedly reduced inhibitory activity”.
With `CC(C)C[C@H](NC(=O)[C@@H]1CCCN1C(=O)OCc1ccccc1)C(=O)N[C@@H](CCC(=O)OC(C)(C)C)C(=O)N[C@H](C(=O)NC12CC3CC(CC(C3)C1)C2)C(C)C` [Compound 19h, Benzyl (S)-2-(((S)-1-(((S)-1-(((S)-1-(((3R,5R,7R)-adamantan-1-yl)amino)-3-methyl-1-oxobutan-2-yl)amino)-5-(tert-butoxy)-1,5-dioxopentan-2-yl)amino)-4-methyl-1-oxopentan-2-yl)carbamoyl)pyrrolidine-1-carboxylate] (Cbz-PLE(OtBu)V-{NH(1-Adamantyl)}), the “Inhibitory activity against FGF14:Nav1.6 complex assembly (in words)” value in [5] is given as “minimal inhibitory activity”.
For the molecule `CC(C)C[C@H](NC(=O)[C@@H]1CCCN1C(=O)OCc1ccccc1)C(=O)N[C@H](C(N)=O)C(C)C` [Compound 31, Benzyl (S)-2-(((S)-1-(((S)-1-amino-3-methyl-1-oxobutan-2-yl)amino)-4-methyl-1-oxopentan-2-yl)carbamoyl)pyrrolidine-1-carboxylate] (Cbz-Pro-Leu-Val-NH2), the activity at 50 µM in [5] was over 100%.
Turning to `C=CCOC(=O)[C@@H](NC(=O)[C@H](CCC(=O)OC(C)(C)C)NC(=O)[C@H](CC(C)C)NC(=O)[C@@H]1CCCN1C(=O)C12CC3CC(CC(C3)C1)C2)C(C)C` [Compound 23a, tert-Butyl (S)-4-((S)-2-((S)-1-((3S,5S,7S)-adamantane-1-carbonyl)pyrrolidine-2-carboxamido)-4-methylpentanamido)-5-(((S)-1-(allyloxy)-3-methyl-1-oxobutan-2-yl)amino)-5-oxopentanoate] (Adamantane1carbonyl-PLE(OtBu)V-OAll), in test [4], the koff amounted to 0.00932 s⁻¹ and the kon was determined as 17900 M⁻¹ s⁻¹. For the same molecule, the “Effect on Nav1.6-mediated currents” value in test [6] is “unaffected”.
For the molecule B1, the “KD with 10 μM 21a” value in test [7] amounted to 1420 ± 135 nM.

B2: FGF14: purified recombinant human fibroblast growth factor 14 protein flown over Nav1.6 C-terminal tail in SPR (protein)
chain: KNKNPTDPQLKGIVTRLYCRQGYYLQMHPDGALDGTKDDSTNSTLFNLIPVGLRVVAIQGVKTGLYIAMNGEGYLYPSELFTPECKFKESVFENYYVIYSSMLYRQQESGRAWFLGLNKEGQAMKGNRVKKTKPAAHFLPKPLEVAMYREPSLHDVGETVPKPGVTPSKSTSASAIMNGGKPVNKSKTT
modifications: left off: His6, N-terminal, state not stated
For the molecule B2, in [8], the “koff of FGF14 binding to Nav1.6 C-terminal tail” value came out at 0.00171 ± 1.02e-05 s⁻¹ and the “kon of FGF14 binding to Nav1.6 C-terminal tail” value was determined as 21800 ± 160 M⁻¹ s⁻¹.
Broadly, the Kd is the free concentration of one partner at which half of the binding sites on the other are occupied at equilibrium, for simple one-to-one binding. In test [9], B3 returned a Kd of 228 ± 57.5 nM, a koff of 0.00171 s⁻¹ and a kon of 21800 M⁻¹ s⁻¹.
